Compounds with a hit are over-represented: about 3.5% of the library has one in this group of screens.
FLuc act counter: affects firefly luciferase, flagging false hits in luciferase stimulation screens | P08659 | ATPlite luciferase biochemical, luminescence, 10 min; 0 = ATP-free wells, 1 = DMSO control | activation factor at 10 µM | 200,000 tested, under 10 active;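 active = luciferase activation factor, scaled between plate controls, of at least 2 with compound at 10 µM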
Target sequence (P08659 whole entry, looked up): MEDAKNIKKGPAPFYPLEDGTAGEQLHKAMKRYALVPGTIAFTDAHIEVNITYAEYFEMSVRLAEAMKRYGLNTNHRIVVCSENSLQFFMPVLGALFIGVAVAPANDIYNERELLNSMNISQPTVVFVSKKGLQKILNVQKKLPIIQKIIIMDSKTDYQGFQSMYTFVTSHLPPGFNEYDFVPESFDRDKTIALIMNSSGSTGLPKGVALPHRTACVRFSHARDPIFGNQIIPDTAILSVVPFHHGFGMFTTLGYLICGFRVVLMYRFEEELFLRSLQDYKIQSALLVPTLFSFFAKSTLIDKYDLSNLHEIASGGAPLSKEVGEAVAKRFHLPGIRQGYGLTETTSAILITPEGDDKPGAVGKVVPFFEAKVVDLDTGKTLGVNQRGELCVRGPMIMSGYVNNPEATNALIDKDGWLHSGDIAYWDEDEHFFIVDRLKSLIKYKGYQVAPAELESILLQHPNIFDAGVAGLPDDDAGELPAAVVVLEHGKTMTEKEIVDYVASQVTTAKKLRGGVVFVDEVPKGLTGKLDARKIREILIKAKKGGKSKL
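Assay system: Luciferase/luciferin reagent mix; Medium: PBS as buffer for the ATP substrate; Dosing: test compounds dosed from 2 mM stocks in 100% DMSO; Times: 10 min, room temperature; Signal: luminescence from luciferase reaction; Read-out: luciferase activation; Controls: No-ATP low control, compound-free enzyme-plus-ATP high control.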
STAT1 activator: increases IFN-gamma driven STAT1 reporter signal; NIH 3T3 STAT1-luciferase reporter, luminescence; 100% = IFN-gamma alone, no compound; activation (% of control), % at 5.5 µM; 200,000 compounds, 2.6% hits;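 active = activation above the screen-wide mean activation plus 3 SD, cut at about 130% in these data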
Pf gametocyte: kills late stage P. falciparum gametocytes | P. falciparum stage V gametocytes, ATP luminescence, 24 h | inhibition, % at 10.9 µM | 150,000 compounds, 0.065% hits;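 active = inhibition above the mean plus 3 SD of compounds within the control limits, set per campaign, cut at about 38% in these data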
FLuc inhib CS: counter-screen for luciferase assay inhibitors: firefly luciferase inhibition; ATPLite firefly luciferase biochemical luminescence, 10 min; 200,000 compounds, 1.5% hits; inhibition, % at 10 µM; P08659;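 active = inhibition above about 50% when tested at 10 µM, limit read from the data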
NF-kB neuron act: compounds increasing NF-kB expression in human neuronal cells. fold change at 12.5 µM. 190,000 compounds, 1.6% hits. AID 1239. NF-kB reporter expression; hits give high values; in the data active = fold change above about 3.3
APP 5'UTR act: activates APP 5'UTR luciferase reporter; activation, % at 2 µM; AID 1276; SH-SY5Y APP 5'UTR luciferase reporter, luminescence; zero percent = DMSO vehicle wells; 190,000 compounds, 1% hits;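 active = activation above a set limit, based on mean plus 3 SD of controls, cut at about 140% in these data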
Hits are given with their value.

How did COc1ccccc1Oc1ccc(N/C=C/C(=O)c2ccco2)cc1 do in these assays?
FLuc act counter: inactive; STAT1 activator: 143; Pf gametocyte: inactive; FLuc inhib CS: inactive; NF-kB neuron act: 5.2; APP 5'UTR act: inactive

How did Cc1ccc(CSc2nnc(-c3ccccn3)n2N)cc1 do in these assays?
Pf gametocyte: inactive

How did Cc1ccc2nc(-c3sc4nc(C)ccc4c3N)[nH]c2c1 do in these assays?
FLuc act counter: inactive; STAT1 activator: inactive; Pf gametocyte: inactive; FLuc inhib CS: 62; NF-kB neuron act: 5.9; APP 5'UTR act: inactive

Results for CC(C)(C)CC(=O)O/N=C(\N)c1ccncc1 ?
FLuc act counter: inactive; STAT1 activator: inactive; Pf gametocyte: inactive; FLuc inhib CS: inactive; NF-kB neuron act: inactive; APP 5'UTR act: inactive

What do the screens show for `O=C(Nc1cccc(S(=O)(=O)N2CCCCC2)c1)c1ccc2ncsc2c1`?
Pf gametocyte: inactive

How did CCOc1cccc(CNCCCSc2ncccn2)c1 do in these assays?
Pf gametocyte: inactive

What do the screens show for `COc1ccc(OC)c(NC(=O)NCc2ccc(F)cc2)c1`?
FLuc act counter: inactive; STAT1 activator: inactive; Pf gametocyte: inactive; FLuc inhib CS: inactive; NF-kB neuron act: inactive; APP 5'UTR act: inactive

What do the screens show for `COC(=O)c1cccc(NC(=O)c2ccc3c(c2)C(=O)N(CC2CCCO2)C3=O)c1` (centres undefined)?
FLuc act counter: inactive; STAT1 activator: inactive; FLuc inhib CS: inactive; NF-kB neuron act: inactive; APP 5'UTR act: inactive

What do the screens show for `Cc1ccc2nc(NC(=O)c3ccc(-c4nc5ccccc5s4)s3)sc2c1`?
FLuc act counter: inactive; STAT1 activator: inactive; FLuc inhib CS: inactive; NF-kB neuron act: inactive; APP 5'UTR act: inactive

What do the screens show for `C=CCN=Cc1c(C)[nH]n(-c2ccccc2)c1=O`?
FLuc act counter: inactive; STAT1 activator: inactive; Pf gametocyte: inactive; FLuc inhib CS: inactive; NF-kB neuron act: 11; APP 5'UTR act: inactive

What do the screens show for `CC(=O)NC(=S)Nc1ccc2oc(-c3cc(F)c(F)cc3Cl)nc2c1`?
FLuc act counter: inactive; STAT1 activator: inactive; Pf gametocyte: inactive; FLuc inhib CS: inactive; NF-kB neuron act: inactive; APP 5'UTR act: 170

How did CCCCC(O)(CCCC)C(=O)NN(C(=O)OCC)c1ccccc1 do in these assays?
FLuc act counter: inactive; STAT1 activator: inactive; Pf gametocyte: inactive; FLuc inhib CS: inactive; NF-kB neuron act: inactive; APP 5'UTR act: inactive

Results for Cc1ccc(/C(N)=N/OC(=O)Cc2cccs2)cc1 ?
FLuc act counter: inactive; STAT1 activator: 150; Pf gametocyte: inactive; FLuc inhib CS: inactive; NF-kB neuron act: inactive; APP 5'UTR act: inactive

What do the screens show for `CCN(CC)C(=O)N1CCc2ccccc2C1CN1C(=O)c2ccccc2C1=O` (centres undefined)?
STAT1 activator: inactive; APP 5'UTR act: inactive

Results for Cc1cc(C(=O)Nc2ccon2)ccc1[N+](=O)[O-] ?
Pf gametocyte: inactive

What do the screens show for `O=C(O)CSc1nnc(NC(=O)c2ccc3c(c2)OCO3)s1`?
FLuc act counter: inactive; STAT1 activator: inactive; Pf gametocyte: inactive; FLuc inhib CS: 91; NF-kB neuron act: inactive; APP 5'UTR act: inactive

How did Oc1ccc(-c2nnc(-c3ccc(O)cc3)nn2)cc1 do in these assays?
FLuc act counter: inactive; STAT1 activator: inactive; Pf gametocyte: inactive; FLuc inhib CS: 78; NF-kB neuron act: 6.1; APP 5'UTR act: inactive

How did CCOc1ccc(NC(=O)c2oc3ccccc3c2NC(=O)CC)cc1 do in these assays?
FLuc act counter: inactive; STAT1 activator: inactive; FLuc inhib CS: inactive; NF-kB neuron act: 5.1; APP 5'UTR act: inactive

Results for COc1ccc(-c2nc(-c3ccc(Br)o3)no2)cc1 ?
FLuc act counter: inactive; STAT1 activator: inactive; FLuc inhib CS: inactive; NF-kB neuron act: 6.7; APP 5'UTR act: inactive

How did CCCCCOc1ccc(C(O)C(CN2CCOCC2)c2ccccc2)cc1 (centres undefined) do in these assays?
Pf gametocyte: inactive

Results for COc1ccc(OC)c(C(C)NC=O)c1 (centres undefined) ?
FLuc act counter: inactive; STAT1 activator: inactive; Pf gametocyte: inactive; FLuc inhib CS: inactive; NF-kB neuron act: inactive; APP 5'UTR act: inactive

What do the screens show for `CC(/C=N/NC(=O)c1c(Br)cnn1C)=C\c1ccccc1`?
FLuc act counter: inactive; STAT1 activator: inactive; Pf gametocyte: inactive; FLuc inhib CS: inactive; NF-kB neuron act: inactive; APP 5'UTR act: inactive

What do the screens show for `COc1ccc(NC(=O)c2ccccc2)c([N+](=O)[O-])c1`?
FLuc act counter: inactive; STAT1 activator: 132; Pf gametocyte: inactive; FLuc inhib CS: inactive; NF-kB neuron act: inactive; APP 5'UTR act: inactive

How did CCOc1ccc(NC(=O)c2cccnc2C(=O)O)cc1 do in these assays?
FLuc act counter: inactive; STAT1 activator: inactive; FLuc inhib CS: inactive; NF-kB neuron act: inactive; APP 5'UTR act: inactive

How did Cc1cc(C2=NNC(=NC3CC3)SC2)c(C)n1Cc1ccco1 do in these assays?
FLuc act counter: inactive; STAT1 activator: inactive; Pf gametocyte: inactive; FLuc inhib CS: 95.8; NF-kB neuron act: inactive; APP 5'UTR act: inactive

How did Cc1cc(N2CCOCC2)ccc1/C=C1\SC(=O)N(C(C)C)C1=O do in these assays?
FLuc act counter: inactive; STAT1 activator: inactive; FLuc inhib CS: inactive; NF-kB neuron act: inactive; APP 5'UTR act: inactive

How did COc1cc2c(cc1OC)CN(C1CCCN(Cc3cc(Cl)ccc3O)C1)CC2 (centres undefined) do in these assays?
Pf gametocyte: inactive

Results for O=C(Nc1nncs1)C1CCCC1 ?
Pf gametocyte: inactive

What do the screens show for `Cc1csc(NC(=O)c2cc3c(s2)CCC3)n1`?
FLuc act counter: inactive; STAT1 activator: inactive; FLuc inhib CS: 79; NF-kB neuron act: 9.8; APP 5'UTR act: inactive

What do the screens show for `COC(=O)c1nn(-c2ccc3c(c2)OCO3)cc1O`?
FLuc act counter: inactive; STAT1 activator: inactive; Pf gametocyte: inactive; FLuc inhib CS: inactive; NF-kB neuron act: inactive; APP 5'UTR act: inactive

How did Cn1c(N)c(C(=O)COC(=O)C2=NNC(=O)CC2)c(=O)n(C)c1=O do in these assays?
Pf gametocyte: inactive

Results for Cc1cc(C(=O)NC2=NCCS2)cs1 ?
FLuc act counter: inactive; STAT1 activator: inactive; FLuc inhib CS: inactive; NF-kB neuron act: inactive; APP 5'UTR act: inactive

Results for N#CC1=C(N)N(c2ccc(F)cc2)C2=C(C1c1ccc(O)cc1)S(=O)(=O)CC2 (centres undefined) ?
FLuc act counter: inactive; STAT1 activator: inactive; Pf gametocyte: inactive; FLuc inhib CS: inactive; NF-kB neuron act: inactive; APP 5'UTR act: inactive

Results for O=[N+]([O-])c1ccccc1/C=N/NC1=NCCN1 ?
Pf gametocyte: inactive

How did O=C1CCCc2nc(N3CCc4ccccc43)ncc21 do in these assays?
FLuc act counter: inactive; STAT1 activator: 150; Pf gametocyte: inactive; FLuc inhib CS: 65; NF-kB neuron act: 8; APP 5'UTR act: inactive
